Data reported in ChEMBL document CHEMBL1157673, “Synthesis and in vitro evaluation of fluorinated diphenyloxide derivatives and sulfur analogs as serotonin transporter ligands” (Bioorg Med Chem, 2010).

Legend:
[1] = biological target: T1, Sodium-dependent dopamine transporter (Homo sapiens, UniProt Q01959); assay: Displacement of [3H]WIN-35428 from human cloned DAT expressed in HEK293 cells; format: cell-based; conditions: in the assay text read “[3H]GBR12935” for “[3H]WIN-35428”
In short: (§1)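 Each compound was first tested at 100 nM against tritiated radioligand binding. A Ki was determined only where that concentration inhibited at least 50% of specific binding (IC50 <100 nM).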

[2] = biological target: Sodium-dependent serotonin transporter (Homo sapiens, UniProt P31645); assay: Displacement of [3H]citalopram from human cloned SERT expressed in HEK293 cells; format: cell-based; in short: as §1
Sodium-dependent serotonin transporter, sequence (P31645 whole entry): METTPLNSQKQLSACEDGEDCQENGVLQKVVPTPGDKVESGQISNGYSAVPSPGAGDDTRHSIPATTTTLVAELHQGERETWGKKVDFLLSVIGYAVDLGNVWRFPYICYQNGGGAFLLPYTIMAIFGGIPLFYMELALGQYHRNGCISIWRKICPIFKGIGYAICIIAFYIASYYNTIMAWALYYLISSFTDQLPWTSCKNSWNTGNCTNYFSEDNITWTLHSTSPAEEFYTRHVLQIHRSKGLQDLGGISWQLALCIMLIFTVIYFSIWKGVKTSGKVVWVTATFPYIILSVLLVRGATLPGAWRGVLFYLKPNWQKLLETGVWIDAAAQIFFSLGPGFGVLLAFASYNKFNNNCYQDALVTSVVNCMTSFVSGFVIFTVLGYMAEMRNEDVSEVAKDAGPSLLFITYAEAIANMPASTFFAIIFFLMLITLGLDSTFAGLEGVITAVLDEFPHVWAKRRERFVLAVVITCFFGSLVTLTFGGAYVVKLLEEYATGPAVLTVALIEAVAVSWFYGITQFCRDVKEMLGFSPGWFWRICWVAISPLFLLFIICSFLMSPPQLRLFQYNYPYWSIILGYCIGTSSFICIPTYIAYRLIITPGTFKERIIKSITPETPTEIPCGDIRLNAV

[3] = biological target: Sodium-dependent noradrenaline transporter (Homo sapiens, UniProt P23975); assay: Displacement of [3H]nisoxetine from human cloned NET expressed in HEK293 cells; format: cell-based; in short: as §1
Sodium-dependent noradrenaline transporter, sequence (P23975 whole entry): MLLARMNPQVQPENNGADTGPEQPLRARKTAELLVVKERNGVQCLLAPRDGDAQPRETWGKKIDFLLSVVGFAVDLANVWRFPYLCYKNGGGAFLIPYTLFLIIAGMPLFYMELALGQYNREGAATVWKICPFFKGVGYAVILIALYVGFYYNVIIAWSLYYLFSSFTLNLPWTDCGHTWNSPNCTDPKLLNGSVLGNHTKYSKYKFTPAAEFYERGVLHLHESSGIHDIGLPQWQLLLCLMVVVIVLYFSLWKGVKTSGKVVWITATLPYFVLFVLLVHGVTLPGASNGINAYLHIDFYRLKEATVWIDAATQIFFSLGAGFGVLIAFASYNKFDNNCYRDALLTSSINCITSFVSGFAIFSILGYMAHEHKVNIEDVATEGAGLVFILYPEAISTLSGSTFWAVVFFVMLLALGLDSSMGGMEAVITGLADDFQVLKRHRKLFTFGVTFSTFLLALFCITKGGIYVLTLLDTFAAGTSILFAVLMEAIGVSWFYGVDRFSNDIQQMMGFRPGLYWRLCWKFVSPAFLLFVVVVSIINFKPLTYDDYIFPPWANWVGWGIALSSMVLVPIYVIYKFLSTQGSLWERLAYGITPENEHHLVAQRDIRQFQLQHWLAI

[4] = biological target: T1, Sodium-dependent dopamine transporter; assay: Displacement of [3H]GBR12935 from human cloned DAT expressed in HEK293 cells

T1 sequence (Q01959 whole entry): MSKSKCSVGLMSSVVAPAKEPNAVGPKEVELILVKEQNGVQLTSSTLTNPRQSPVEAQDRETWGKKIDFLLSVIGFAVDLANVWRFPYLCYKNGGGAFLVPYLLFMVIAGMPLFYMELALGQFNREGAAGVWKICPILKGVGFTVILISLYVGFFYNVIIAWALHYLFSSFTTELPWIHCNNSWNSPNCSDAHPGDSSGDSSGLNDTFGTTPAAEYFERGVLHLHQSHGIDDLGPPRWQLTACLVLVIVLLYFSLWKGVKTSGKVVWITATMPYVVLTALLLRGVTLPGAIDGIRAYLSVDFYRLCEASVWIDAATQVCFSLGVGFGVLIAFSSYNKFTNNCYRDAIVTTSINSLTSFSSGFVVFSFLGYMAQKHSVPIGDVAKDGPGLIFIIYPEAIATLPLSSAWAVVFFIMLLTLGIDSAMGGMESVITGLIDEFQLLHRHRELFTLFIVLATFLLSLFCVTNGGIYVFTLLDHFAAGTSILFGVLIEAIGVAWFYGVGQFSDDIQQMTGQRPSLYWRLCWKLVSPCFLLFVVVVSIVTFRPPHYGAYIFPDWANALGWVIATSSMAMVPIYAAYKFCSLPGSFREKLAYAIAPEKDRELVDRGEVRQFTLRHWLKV

Row | SMILES | Ki [1] | Ki [2] | Ki [3] | Ki [4]
1 | Cc1ccc(Sc2cc(F)ccc2CN(C)C)c(N)c1 | 1220 nM | 13 nM | 1200 nM | –
2 | Cc1ccc(Oc2cc(F)ccc2CN(C)C)c(N)c1 | 960 nM | 7 nM | 503 nM | –
3 | Cc1ccc(Oc2cc(OCCF)ccc2CN(C)C)c(N)c1 | 726 nM | 519 nM | 8850 nM | –
4 | Cc1ccc(Oc2ccc(OCCF)cc2CN(C)C)c(N)c1 | 4190 nM | 401 nM | 667 nM | –
5 | CN(C)Cc1ccccc1Oc1ccc(I)cc1N | – | 0.171 nM | – | –
6 | Cc1ccc(Oc2ccc(F)cc2CN(C)C)c(N)c1 | – | 8 nM | 1240 nM | 503 nM
7 | Cc1ccc(Oc2cc(OCCCF)ccc2CN(C)C)c(N)c1 | > 1000 nM | 445 nM | > 500 nM | –
8 | Cc1ccc(Oc2ccc(OCCCCF)cc2CN(C)C)c(N)c1 | – | 12 nM | 406 nM | 3600 nM
9 | Cc1ccc(Oc2ccc(OCCCF)cc2CN(C)C)c(N)c1 | 6980 nM | 7 nM | 632 nM | –
